Experimental data from different studies.
Lines come from different studies, so protocols differ.
Cell line: A549
Read-out: cell growth or viability

O=C(NCc1cn(Cc2ccc(Br)cc2)nn1)Nc1ccc(Cl)cc1
viability (CCK-8; 20 µM; 72 h): 102%

COc1ccc(NC(=O)NCc2cn(Cc3ccc(Br)cc3)nn2)cc1
viability (CCK-8; 20 µM; 72 h): 102%

NCCCCC(=O)Nc1ccccc1/N=c1\cc(-c2ccc3c(c2)OCO3)oc2ccccc12
inhibition (CCK-8; 1 µM): 3.56%

CCCCCCCCCCCCCCCCCCOCC(COP(=O)([O-])OCC[N+](C)(C)C)OC (centres unmarked)
inhibition (SRB; 10 µM): 2.5%

COc1ccc2/c(=N/c3ccccc3NC(=O)[C@@H](N)CO)cc(-c3ccc4c(c3)OCCO4)oc2c1
inhibition (CCK-8; 1 µM): 1.6%

O=C(NCc1cn(Cc2cccc(Cl)c2)nn1)Nc1ccc(Cl)cc1
viability (CCK-8; 20 µM; 72 h): 76.7%

NCC(=O)Nc1ccccc1/N=c1\cc(-c2ccc3c(c2)OCO3)oc2c([N+](=O)[O-])cccc12
inhibition (CCK-8; 1 µM): -2.29%

CCCCCCCCCCCCCCCCCCOc1ccccc1CC(=O)OCC[N+](CC)(CC)CC
inhibition (SRB; 10 µM): 70.7%

O=C(Nc1ccc(Cl)cc1)Nc1ccc(-c2cn(Cc3ccc(Cl)cc3)nn2)cc1
viability (CCK-8; 20 µM; 72 h): 73.2%

CCCCCCCCCCCCCCCCCCOc1cccc(CC(=O)OCC[N+](C)(C)C)c1
inhibition (SRB; 10 µM): 8.12%

COc1ccc(NC(=O)NCc2cn(Cc3ccccc3C)nn2)cc1
viability (CCK-8; 20 µM; 72 h): 65.6%

CCOc1ccc(-c2cc(C(=O)O)c(-c3ccc(Cl)cc3)o2)cc1
EC50 (MTT; 48 h): 75 µM

O=C(Nc1cccc(-c2cn(Cc3ccc(Cl)cc3)nn2)c1)Nc1ccccc1Br
viability (CCK-8; 50 µM; 72 h): 149%

O=C(Nc1ccc(Cl)cc1)Nc1cccc(-c2cn(Cc3cccc(Br)c3)nn2)c1
viability (CCK-8; 50 µM; 72 h): 145%

CCCCCCCCCCCCCCCCCCOc1cccc(CC(=O)OCC[N+]2(C)CCCCC2)c1
inhibition (SRB; 10 µM): 9.38%

COc1ccc(NC(=O)NCc2cn(Cc3ccc(Cl)cc3)nn2)cc1
viability (CCK-8; 50 µM; 72 h): 80.9%

NCC(=O)Nc1ccccc1/N=c1\cc(-c2ccc3c(c2)OCO3)oc2c(N)cccc12
inhibition (CCK-8; 1 µM): -3.51%

CCCCC(=O)Nc1ccc(-c2ccc3ncn(CC4CCC4)c(=O)c3c2)cn1
IC50 (CCK-8; 72 h): 0.32 µM

CCCCCCCCCCCCCCCCCCOc1ccc(CC(=O)OCC[N+]2(C)CCCC2)cc1
inhibition (SRB; 10 µM): 2.78%

COCCC(=O)Nc1ccccc1/N=c1\cc(-c2ccc3nc(N)oc3c2)oc2ccccc12
inhibition (CCK-8; 1 µM): -0.65%

O=C(NCc1cn(Cc2ccc(Cl)cc2)nn1)Nc1ccccc1Br
viability (CCK-8; 50 µM; 72 h): 86.1%

NCCCC(=O)Nc1ccccc1/N=c1\cc(-c2ccc3c(c2)OCO3)oc2ccccc12
inhibition (CCK-8; 1 µM): -0.2%

CCCCC(=O)Nc1ccc(-c2ccc3ncn(CCC)c(=O)c3c2)cc1F
IC50 (CCK-8; 72 h): > 10 µM

Cc1cc(=O)oc2cc(OCCCCSC#N)ccc12
GI50 (SRB): 5 µM

COc1ccc(NC(=O)Nc2ccc(-c3cn(Cc4ccc(Cl)cc4)nn3)cc2)cc1
viability (CCK-8; 50 µM; 72 h): 98.3%

CCCC(=O)Nc1ccc(-c2ccc3ncn(Cc4ccccc4)c(=O)c3c2)cn1
IC50 (CCK-8; 72 h): > 10 µM

O=C(NCc1cn(Cc2ccc(Cl)cc2)nn1)Nc1ccc(Cl)cc1
viability (CCK-8; 20 µM; 72 h): 61.7%

CCCCC(=O)Nc1ccc(-c2ccc3ncn(CCC)c(=O)c3c2)cc1
IC50 (CCK-8; 72 h): > 10 µM

COc1ccc(NC(=O)Nc2cccc(-c3cn(Cc4ccc(C)cc4)nn3)c2)cc1
viability (CCK-8; 20 µM; 72 h): 146%

CCCCn1cnc2ccc(-c3ccc(NC(=O)CCC)nc3)cc2c1=O
IC50 (CCK-8; 72 h): 3.19 µM

CCCCCCCCCCCCCCCCCCOc1ccc(CC(=O)OCC[N+]2(C)CCCCC2)cc1
inhibition (SRB; 10 µM): 11.1%

O=C(Nc1ccc(-c2cn(Cc3ccc(Br)cc3)nn2)cc1)Nc1ccccc1Br
viability (CCK-8; 50 µM; 72 h): 89%

COc1ccc2oc(-c3ccc4nc(N)oc4c3)c/c(=N\c3ccccc3NC(=O)CCN)c2c1
inhibition (CCK-8; 1 µM): 39.1%

Cc1cccc(NC(=O)Nc2ccc(-c3ccc4ncn(Cc5ccccc5)c(=O)c4c3)cn2)c1
IC50 (CCK-8; 72 h): > 10 µM

COc1ccc(NC(=O)Nc2ccc(-c3cn(Cc4cccc(Cl)c4)nn3)cc2)cc1
viability (CCK-8; 20 µM; 72 h): 102%

CCCCn1cnc2ccc(-c3ccc(NC(=O)Nc4ccc(OC)cc4)nc3)cc2c1=O
IC50 (CCK-8; 72 h): > 10 µM

N#CSCCCCOc1ccc2c(-c3ccccc3)cc(=O)oc2c1
GI50 (SRB): 36 µM

CCCCC(=O)Nc1ccc(-c2cnc3ncn(CCC)c(=O)c3c2)cn1
IC50 (CCK-8; 72 h): > 10 µM

NCCC(=O)Nc1ccccc1/N=c1\cc(-c2ccc3nc(N)oc3c2)oc2ccc(O)cc12
inhibition (CCK-8; 1 µM): 13.9%

COc1ccc(NC(=O)Nc2cccc(-c3cn(Cc4cccc(Cl)c4)nn3)c2)cc1
viability (CCK-8; 50 µM; 72 h): 237%

O=C(Nc1ccc(Cl)cc1)Nc1cccc(-c2cn(Cc3cccc(Cl)c3)nn2)c1
viability (CCK-8; 50 µM; 72 h): 166%
